Reference: ChEMBL document CHEMBL5036309, “Orally Active Peptide Vector Allows Using Cannabis to Fight Pain While Avoiding Side Effects” (J Med Chem, 2021)
Active and inactive are the calls of the source. Square brackets hold non-standard residues; d marks the D form. Peptide text beside a SMILES is read from it.

Assays:
HEK293T [1] = experiment: Inhibition of human c-YFP fused CB1R/n-YFP fused 5HT2A receptor heterodimer formation expressed in HEK293 cells assessed as increase in pERK level preincubated for 15 mins followed by DOI stimulation for 7 mins by microplate reader method; type: cell-based; conditions: time 22.0 min
HEK293T [2] = experiment: Inhibition of human c-YFP fused CB1R/n-YFP fused 5HT2A receptor heterodimer formation expressed in HEK293T cells assessed as increase in pERK level preincubated for 15 mins followed by WIN 55,212-2 stimulation for 7 mins by microplate reader method; type: cell-based; conditions: time 22.0 min
HEK293T [3] = experiment: Inhibition of human c-YFP fused CB1R/n-YFP fused 5HT2A receptor heterodimer formation expressed in HEK293T cells assessed as decrease in forskolin induced cAMP level preincubated for 15 mins forskolin and DOI stimulation and measured after 15 mins by HTRF assay; type: cell-based; conditions: time 30.0 min
HEK293T [4] = experiment: Inhibition of human c-YFP fused CB1R/n-YFP fused 5HT2A receptor heterodimer formation expressed in HEK293T cells assessed as decrease in forskolin induced cAMP level preincubated for 15 mins forskolin and WIN 55,212-2 stimulation and measured after 15 mins by HTRF assay; type: cell-based; conditions: time 30.0 min
BEND3 = experiment: Induction of BBB translocation in mouse BEND3 cells measured after 24 hrs by fluorescence analysis; type: functional, cell-based
Method in brief: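 5(6)-Carboxyfluorescein-labeled peptides were applied to a transwell BBB model of bEnd.3 cells. Translocation (%) was measured as fluorescence in the basolateral chamber after 24 h, with a trans-BBB peptide as positive control. Barrier integrity was checked afterward by FD4 dextran permeability. Mean ± SEM, n = 3–6, independent cultures on different days.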

Mus musculus [5] = experiment: Protection against THP-induced amnesic effect in mouse assessed as reduction in memory impairment at 20 mg/kg, iv pretreated for 30 mins followed by THP addition; type: functional, organism-based
Method in brief: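 V-maze novel object recognition. Day 1 was 9 min habituation. Day 2 was 9 min training with two identical objects. Peptide was given IV (20 mg/kg) or orally (5, 10, 20 mg/kg) right after training, then IP THC 3 mg/kg or vehicle 30 min later. The 9 min test came 24 h later with one object replaced. Discrimination index = (novel − familiar)/total exploration time; exploration meant the nose oriented within 2 cm of the object. Fisher LSD.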

Mus musculus [6] = experiment: Analgesic activity in mouse assessed as pain response at 20 mg/kg, iv pretreated with compound for 30 mins followed by THP addition and measured after 60 mins by hot plate test; type: functional, organism-based; conditions: time 90.0 min
Method in brief: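 Mice got peptide or vehicle IV (20 mg/kg) or orally by gavage (5, 10, 20 mg/kg) 30 min before IP THC 10 mg/kg (vehicle 5% ethanol, 5% Cremophor-EL, 90% saline). Latency to jump on a 52 ± 0.5 °C hot plate was read 60 min after THC, with a 240 s cutoff. Mean ± SEM, n = 10–12 (IV) or 5–8 (oral); Fisher LSD.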

HEK293T [7] = experiment: Inhibition of human c-YFP fused CB1R/n-YFP fused 5HT2A receptor heterodimer formation transfected in human HEK293T cells at 4 uM incubated for 4 hrs by BIFC assay; type: cell-based
Method in brief: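 HEK-293T cells were cotransfected 48 h with 5HT2AR-cYFP and CB1R-nYFP (4 μg cDNA each, polyethylenimine), then treated with 4 μM peptide or vehicle for 4 h at 37 °C. Reconstituted YFP Venus was read on 20 μg protein at 530 nm emission with 400 nm excitation, minus the fluorescence of non-expressing cells. Mean ± SEM, n = 10–30.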

[8] = Drug internalization in mouse BEND3 cells by confocal microscopic analysis; type: ADME, cell-based
Method in brief: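 bEnd.3 mouse brain endothelial cells were exposed to 5(6)-carboxyfluorescein-labeled peptides and counterstained with Hoechst 33342 and CellMask Deep Red membrane stain. Imaging used point-scanning confocal microscopy with a 63× oil objective, 405 nm excitation for the stains and 488 nm for the peptide.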

COc1cccc([C@H](O)C2CCN(CCc3ccc(F)cc3)CC2)c1OC
inhibition (HEK293T [1]): inactive
inhibition (HEK293T [2]): inactive
inhibition (HEK293T [3]): inactive
inhibition (HEK293T [4]): inactive

Cc1c(C(=O)NN2CCCCC2)nn(-c2ccc(Cl)cc2Cl)c1-c1ccc(Cl)cc1
inhibition (HEK293T [1]): inactive
inhibition (HEK293T [2]): inactive
inhibition (HEK293T [3]): inactive
inhibition (HEK293T [4]): inactive

CC[C@H](C)[C@H](NC(=O)[C@H](Cc1ccc(O)cc1)NC(=O)[C@H](CCSC)NC(=O)[C@H](Cc1ccc(O)cc1)NC(=O)[C@H](C)NC(=O)[C@H](Cc1ccc(O)cc1)NC(=O)[C@@H](N)C(C)C)C(=O)N[C@@H](CC(C)C)C(=O)N[C@@H](Cc1c[nH]c2ccccc12)C(=O)N[C@H](CO)C(=O)N[C@H](CCCCN)C(=O)N[C@H](CO)C(=O)N[C@H](CCCCN)C(=O)N[C@H](CO)C(=O)N[C@H](CCCCN)C(N)=O (H-VYAYMYILW[dS][dK][dS][dK][dS][dK]-NH2)
inhibition (HEK293T [1]): Active
inhibition (HEK293T [2]): Active
inhibition (HEK293T [3]): Active
inhibition (HEK293T [4]): Active
Activity (BEND3): Active

CC[C@@H](C)[C@@H](NC(=O)CNC(=O)[C@@H](C)NC(=O)[C@H](Cc1c[nH]c2ccccc12)NC(=O)[C@H](CC(C)C)NC(=O)[C@@H](NC(=O)[C@H](Cc1ccc(O)cc1)NC(=O)[C@H](CCSC)NC(=O)[C@H](Cc1ccc(O)cc1)NC(=O)[C@H](C)NC(=O)[C@H](Cc1ccc(O)cc1)NC(=O)[C@@H](N)C(C)C)[C@@H](C)CC)C(=O)N[C@H](CC(C)C)C(=O)N[C@H](CCCCN)C(=O)N[C@H](CCCNC(=N)N)C(=O)N[C@H](Cc1c[nH]c2ccccc12)C(N)=O (H-VYAYMYILW[dA]G[dI][dL][dK][dR][dW]-NH2)
inhibition (HEK293T [1]): Active
inhibition (HEK293T [2]): Active
inhibition (HEK293T [3]): Active
inhibition (HEK293T [4]): Active
Activity (BEND3): Active

H-VYAYMYILWAGILKRW-NH2
inhibition (HEK293T [1]): Active
inhibition (HEK293T [2]): Active
inhibition (HEK293T [3]): Active
inhibition (HEK293T [4]): Active

CC[C@@H](C)[C@@H](NC(=O)CNC(=O)[C@@H](C)N)C(=O)N[C@H](CC(C)C)C(=O)N[C@H](CCCCN)C(=O)N[C@H](CCCNC(=N)N)C(=O)N[C@H](Cc1c[nH]c2ccccc12)C(=O)N[C@@H](C(=O)N[C@@H](C(=O)N[C@H](CC(C)C)C(=O)N[C@@H](C(=O)N[C@H](CC(C)C)C(=O)N[C@@H](C(=O)N[C@H](CC(C)C)C(=O)N[C@@H](C(=O)N[C@H](CCCCN)C(N)=O)[C@H](C)O)C(C)C)[C@H](C)CC)C(C)C)C(C)C (H-[dA]G[dI][dL][dK][dR][dW][dV][dV][dL][dI][dL][dV][dL][dT][dK]-NH2)
Activity (Mus musculus [5]): inactive
Activity (Mus musculus [6]): Active
Activity (BEND3): Active
inhibition (HEK293T [7]): Active
Drug uptake [8]: Active

H-RKRKTLVLILVV-NH2
inhibition (HEK293T [1]): Active
inhibition (HEK293T [2]): Active
inhibition (HEK293T [3]): Active
inhibition (HEK293T [4]): Active

H-ETYLMFWIGVTSVLLLFIVYAYMYILWGRKKRRQRRR-NH2
inhibition (HEK293T [1]): Active
inhibition (HEK293T [2]): Active
inhibition (HEK293T [4]): Active
inhibition (HEK293T [7]): Active

CC[C@H](C)[C@H](NC(=O)[C@@H](NC(=O)[C@@H]1CCCN1C(=O)[C@H](CC(N)=O)NC(=O)[C@@H](NC(=O)[C@@H](NC(=O)[C@H](CO)NC(=O)[C@H](CC(N)=O)NC(=O)[C@H](CC(C)C)NC(=O)[C@H](CC(C)C)NC(=O)[C@H](CS)NC(=O)[C@H](CC(C)C)NC(=O)[C@H](CCSC)NC(=O)[C@H](CO)NC(=O)[C@H](CS)NC(=O)[C@H](Cc1ccccc1)NC(=O)[C@H](C)NC(=O)[C@H](Cc1ccccc1)NC(=O)[C@@H](NC(=O)[C@@H](NC(=O)[C@H](CCCCN)NC(=O)[C@@H](NC(=O)[C@@H](N)CC(C)C)[C@@H](C)CC)[C@@H](C)O)C(C)C)[C@@H](C)O)C(C)C)[C@@H](C)CC)C(=O)N[C@@H](Cc1ccc(O)cc1)C(=O)N[C@@H](C)C(=O)N[C@@H](CC(C)C)C(=O)N[C@@H](CCCNC(=N)N)C(=O)NCC(=O)N[C@@H](CCCNC(=N)N)C(=O)N[C@@H](CCCCN)C(=O)N[C@@H](CCCCN)C(=O)N[C@@H](CCCNC(=N)N)C(=O)N[C@@H](CCCNC(=N)N)C(=O)N[C@@H](CCC(N)=O)C(=O)N[C@@H](CCCNC(=N)N)C(=O)N[C@@H](CCCNC(=N)N)C(=O)N[C@@H](CCCNC(=N)N)C(N)=O (H-LIKTVFAFCSMLCLLNSTVNPIIYALRGRKKRRQRRR-NH2)
inhibition (HEK293T [1]): inactive
inhibition (HEK293T [2]): inactive
inhibition (HEK293T [4]): inactive
inhibition (HEK293T [7]): inactive

H-VYAYMYILWRKR-NH2
inhibition (HEK293T [1]): Active
inhibition (HEK293T [2]): Active
inhibition (HEK293T [3]): Active
inhibition (HEK293T [4]): Active

H-SKSKSKKTLVLILVV-NH2
inhibition (HEK293T [1]): Active
inhibition (HEK293T [2]): Active
inhibition (HEK293T [3]): Active
inhibition (HEK293T [4]): Active

H-AGILKRWKTLVLILVV-NH2
inhibition (HEK293T [1]): Active
inhibition (HEK293T [2]): Active
inhibition (HEK293T [3]): Active
inhibition (HEK293T [4]): Active

CC[C@@H](C)[C@@H](NC(=O)CNC(=O)[C@@H](C)N)C(=O)N[C@H](CC(C)C)C(=O)N[C@H](CCCCN)C(=O)N[C@H](CCCNC(=N)N)C(=O)N[C@H](Cc1c[nH]c2ccccc12)C(=O)N[C@@H](CCCCN)C(=O)N[C@H](C(=O)N[C@@H](CC(C)C)C(=O)N[C@H](C(=O)N[C@@H](CC(C)C)C(=O)N[C@H](C(=O)N[C@@H](CC(C)C)C(=O)N[C@H](C(=O)N[C@H](C(N)=O)C(C)C)C(C)C)[C@@H](C)CC)C(C)C)[C@@H](C)O (H-[dA]G[dI][dL][dK][dR][dW]KTLVLILVV-NH2)
inhibition (HEK293T [1]): Active
inhibition (HEK293T [2]): Active
inhibition (HEK293T [3]): Active
inhibition (HEK293T [4]): Active
Activity (BEND3): Active

H-GRKKRRQRRRKTLVLILVVLIICWGPLLAIMVYDVF-NH2
inhibition (HEK293T [1]): Active
inhibition (HEK293T [2]): Active
inhibition (HEK293T [4]): Active
inhibition (HEK293T [7]): Active

H-GRKKRRQRRRKTLVLILVV-NH2
inhibition (HEK293T [1]): Active
inhibition (HEK293T [2]): Active
inhibition (HEK293T [3]): Active
inhibition (HEK293T [4]): Active
inhibition (HEK293T [7]): Active

H-VYAYMYILWSKSKSK-NH2
inhibition (HEK293T [1]): Active
inhibition (HEK293T [2]): Active
inhibition (HEK293T [3]): Active
inhibition (HEK293T [4]): Active

CC[C@H](C)[C@H](NC(=O)[C@H](CC(C)C)NC(=O)[C@@H](NC(=O)[C@H](CC(C)C)NC(=O)[C@@H](NC(=O)[C@H](CCCCN)NC(=O)[C@@H](CCCCN)NC(=O)[C@@H](CO)NC(=O)[C@@H](CCCCN)NC(=O)[C@@H](CO)NC(=O)[C@@H](CCCCN)NC(=O)[C@H](N)CO)[C@@H](C)O)C(C)C)C(=O)N[C@@H](CC(C)C)C(=O)N[C@H](C(=O)N[C@H](C(N)=O)C(C)C)C(C)C (H-[dS][dK][dS][dK][dS][dK]KTLVLILVV-NH2)
inhibition (HEK293T [1]): Active
inhibition (HEK293T [2]): Active
inhibition (HEK293T [3]): Active
inhibition (HEK293T [4]): Active
Activity (BEND3): Active

H-VYAYMYILWGRKKRRQRRR-NH2
inhibition (HEK293T [1]): Active
inhibition (HEK293T [2]): Active
inhibition (HEK293T [3]): Active
inhibition (HEK293T [4]): Active
inhibition (HEK293T [7]): Active
